Bioassay records deposited in PubChem by several laboratories.
In the library only some 4.2% were active in any assay of this set; here they are far more common.
SUMO Mot1 rescue: inhibitors of SUMOylation pathway: yeast Mot1-301 growth rescue; growth rescue, % at 18.8 µM; hit rate 1% among 320,000; S. cerevisiae Mot1-301 growth rescue, ATP luminescence, 38.5C; percent above DMSO median, 100 means doubled;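 active = every valid replicate shows activation above 250% relative to neutral control wells; inactive = the rest, any valid replicate at or below 250%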
Cl transport mod: KCC2 (human) Cl- transport modulation. Q9H2X9. KCC2 cells, thallium flux FluoZin-2 fluorescence. B-score of Tl+ flux slope (higher = more flux/activation; lower = inhibition) at 10 µM. hit rate 2.2% among 190,000. AID 1456;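 active = thallium flux slope and its plate-corrected score both differing from the plate sample mean at a set confidence after two filtering rounds, in either direction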;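 note: slope of fluorescence scaled to starting intensity during 10 to 20 s after thallium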
KCNQ1 inh: human KCNQ1 channel inhibition. B-score at 10 µM. AID 2642. hit rate 1.3% among 310,000. CHO-K1 KCNQ1, FluxOR thallium flux fluorescence; active compounds read high. P51787;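 active = compounds whose thallium flux B-score, printed positive for inhibition, exceeds three library SD while starting fluorescence stays within three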;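 note: channel opened by potassium depolarization with thallium stimulus after 20 min compound exposure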
KCNQ1 act: human KCNQ1 channel potentiation or activation; CHO-K1 KCNQ1, thallium flux FluxOR fluorescence; active compounds read high; hit rate 0.35% among 310,000; B-score at 10 µM;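 active = fluorescence ratio B-score, a plate-corrected score, at least three library SD, with initial intensity B-score within 5 SD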
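System: Stable KCNQ1 CHO-K1 line | Incubation: 90 min dye loading and 20 min compound exposure, both at room temperature | Measure: Ratio B score | Medium: Assay buffer for compound exposure, DMSO matched across wells | Compound dosing: Single-concentration screen | Probe or stimulus: K+/Tl+ depolarizing stimulus | Measured by: Kinetic FluxOR fluorescence, 10 s baseline plus 110 s post-stimulus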
hERG protect: hERG (human) protection from proarrhythmic block; Q12809; CHO-hERG, FluxOR thallium flux, dofetilide IC70 present; activation (rescue from dofetilide block), less the hit threshold, % at 10 µM; hit rate 0.51% among 310,000;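 active = activation above the mean of controls blocked by dofetilide plus 5 SD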;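 note: thallium influx through hERG after potassium depolarization seen as dye fluorescence rise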
AI-2 QS mod: Vibrio harveyi AI-2 quorum sensing modulation; Vibrio harveyi JMH597 AI-2 luminescence/OD600 ratio, 9 h; active compounds read low; strain lacks LuxN and CqsS sensors; 0 = neutral-control median; activity change, % at 7.5 µM; hit rate 0.4% among 300,000; in the data active = activity change below about -75%, passing the limit was not always enough;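 note: luminescence divided by OD600 gain over 9 h not by final OD600 alone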
KCNQ1 inh valid: reconfirmed blocker of the human KCNQ1 potassium channel; hit rate 93% among 1,600; inhibition, % at 10 µM; KCNQ1 cell line, FluxOR thallium flux fluorescence; shares compounds with KCNQ1 inh;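 active = primary screen active, with duplicate mean exceeding buffer control mean plus 3 SD of buffer wells, cut at about 28% in these data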
CHO KCNQ1 ctr: activity in parental CHO cells lacking KCNQ1; fluorescence ratio (Tl flux) at 10 µM; AID 588366; parental CHO-K1, FluxOR thallium flux fluorescence ratio; active compounds read low; zero means no signal rise above baseline; shares compounds with KCNQ1 inh; hit rate 21% among 1,600;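 active = mean of duplicate thallium-flux fluorescence ratios in parental host cells more than 5 SD below the buffer control mean, cut at about 0.38 in these data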;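 note: ratio is peak minus minimum fluorescence divided by baseline fluorescence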
KCNQ1 ephys val: blocks human KCNQ1 current in automated patch clamp | shares compounds with KCNQ1 inh | KCNQ1-CHO cells | calls only at 10 µM | hit rate 20% among 490 | AID 624120;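 active = KCNQ1 current drop exceeding 3 SD of negative control wells, seen in both duplicate runs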;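 note: steady state current during a 2 s step from -80 to +40 mV; negative values mean current inhibition and positive values mean potentiation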
KCNQ2 inh: KCNQ1 inhibitor that also blocks rat KCNQ2 channel. shares compounds with KCNQ1 inh. KCNQ2 cells, FluxOR thallium flux fluorescence. inhibition, % at 10 µM. hit rate 71% among 1,600;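 active = mean percent inhibition of the KCNQ2 thallium signal more than 5 SD above the buffer-only control wells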;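 note: KCNQ2 expressed in CHO cells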
Target sequence (O88943 whole entry, looked up): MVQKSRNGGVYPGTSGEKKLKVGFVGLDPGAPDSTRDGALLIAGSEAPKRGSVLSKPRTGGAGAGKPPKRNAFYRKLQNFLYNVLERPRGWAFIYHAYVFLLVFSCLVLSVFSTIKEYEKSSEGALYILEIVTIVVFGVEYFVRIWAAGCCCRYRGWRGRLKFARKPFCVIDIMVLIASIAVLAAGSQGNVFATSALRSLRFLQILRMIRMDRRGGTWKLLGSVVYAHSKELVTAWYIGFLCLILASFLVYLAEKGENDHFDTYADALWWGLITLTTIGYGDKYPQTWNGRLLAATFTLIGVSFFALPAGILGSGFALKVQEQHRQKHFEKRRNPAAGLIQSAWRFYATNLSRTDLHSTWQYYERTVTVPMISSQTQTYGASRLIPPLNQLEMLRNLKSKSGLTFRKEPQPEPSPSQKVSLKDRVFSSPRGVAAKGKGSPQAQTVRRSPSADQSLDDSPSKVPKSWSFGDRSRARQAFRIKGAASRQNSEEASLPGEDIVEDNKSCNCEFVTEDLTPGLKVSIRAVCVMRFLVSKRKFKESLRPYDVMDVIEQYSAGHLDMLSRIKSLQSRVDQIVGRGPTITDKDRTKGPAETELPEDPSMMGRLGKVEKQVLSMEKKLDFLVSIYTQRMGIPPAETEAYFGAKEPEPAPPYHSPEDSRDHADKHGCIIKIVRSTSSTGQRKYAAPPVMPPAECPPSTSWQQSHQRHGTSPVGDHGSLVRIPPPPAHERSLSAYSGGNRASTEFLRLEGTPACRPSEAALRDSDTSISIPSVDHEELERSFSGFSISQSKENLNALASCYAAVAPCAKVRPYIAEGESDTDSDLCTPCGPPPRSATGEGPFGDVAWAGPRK
KCNQ1-KCNE1 inh: selectivity of KCNQ1 inhibitors: inhibition of human KCNQ1/KCNE1 channel; shares compounds with KCNQ1 inh; KCNQ1/KCNE1 cells, FluxOR thallium flux fluorescence; inhibition, % at 10 µM; hit rate 77% among 1,600;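 active = mean percent inhibition of duplicate wells above the buffer-only control mean plus 3 SD of those controls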
Hits are given with their value.

Screening NS(=O)(=O)c1cccc(NC(=O)Nc2ccc(Cl)cc2)c1 returned SUMO Mot1 rescue inactive, Cl transport mod inactive, KCNQ1 inh 8, KCNQ1 act inactive, hERG protect inactive, AI-2 QS mod inactive, KCNQ1 inh valid 137.0, CHO KCNQ1 ctr inactive, KCNQ1 ephys val inactive, KCNQ2 inh 101.0% and KCNQ1-KCNE1 inh 108.5%.
For CCCCNC(=O)Oc1c(Br)cc2sc(=O)oc2c1Br the results were SUMO Mot1 rescue inactive and Cl transport mod inactive.
Cc1sc2c(c1C)CN(CCN1CCOCC1)CN2C(=O)c1ccccc1 was read as Cl transport mod inactive, KCNQ1 inh 6, KCNQ1 act inactive, hERG protect inactive, AI-2 QS mod inactive, KCNQ1 inh valid inactive, CHO KCNQ1 ctr inactive, KCNQ2 inh inactive and KCNQ1-KCNE1 inh 37.0%.
Screening COc1ccc(-n2c(C)cc(C(=O)COC(=O)Cn3cnc4ccccc43)c2C)cc1 returned SUMO Mot1 rescue inactive, KCNQ1 inh 9, KCNQ1 act inactive, hERG protect inactive, AI-2 QS mod inactive, KCNQ1 inh valid 97, CHO KCNQ1 ctr inactive, KCNQ1 ephys val inactive, KCNQ2 inh 85% and KCNQ1-KCNE1 inh 110%.
For O=C(NCC1(c2ccccc2)CCCC1)C1(c2ccccc2)CCCC1 the results were SUMO Mot1 rescue inactive, Cl transport mod inactive, KCNQ1 inh 6, KCNQ1 act inactive, hERG protect inactive, AI-2 QS mod inactive, KCNQ1 inh valid 112, CHO KCNQ1 ctr inactive, KCNQ1 ephys val inactive, KCNQ2 inh 108% and KCNQ1-KCNE1 inh 152%.
For COc1ccc(C(=O)c2sc3nc(C)cc(-c4cccs4)c3c2N)cc1 the results were Cl transport mod inactive, KCNQ1 inh 6, KCNQ1 act inactive, hERG protect inactive, AI-2 QS mod inactive, KCNQ1 inh valid 195, CHO KCNQ1 ctr 0.26, KCNQ2 inh inactive and KCNQ1-KCNE1 inh inactive.
Screening O=C(c1cc(COc2cccc(C(F)(F)F)c2)on1)N1CCC(Oc2cccnc2)CC1 returned SUMO Mot1 rescue inactive, KCNQ1 inh 8, KCNQ1 act inactive, hERG protect inactive, AI-2 QS mod inactive, KCNQ1 inh valid 132, CHO KCNQ1 ctr inactive, KCNQ1 ephys val inactive, KCNQ2 inh 96% and KCNQ1-KCNE1 inh 85%.
Screening C/C=C(/C(=C/C)c1ccc(O)cc1)c1ccc(O)cc1 returned SUMO Mot1 rescue inactive, Cl transport mod inactive, KCNQ1 inh inactive, KCNQ1 act inactive, hERG protect inactive and AI-2 QS mod inactive.
For CCOc1ccc(OCCNC(=O)C(NC(=O)c2c(F)cccc2F)C(C)C)cc1 (stereo not given) the results were SUMO Mot1 rescue inactive.
Screening Cc1c(NC(=O)C(C)OC(=O)c2cc(Cl)ccc2O)c(=O)n(-c2ccccc2)n1C (stereo not given) returned SUMO Mot1 rescue inactive, KCNQ1 inh inactive, KCNQ1 act inactive, hERG protect inactive and AI-2 QS mod inactive.
CSc1ccc(CN(C)C(C)C(=O)NCC2CCCCC2)cc1 (stereo not given) was read as SUMO Mot1 rescue inactive, KCNQ1 inh 6, KCNQ1 act inactive, hERG protect inactive, AI-2 QS mod inactive, KCNQ1 inh valid 65.5, CHO KCNQ1 ctr inactive, KCNQ2 inh 69.0% and KCNQ1-KCNE1 inh 79.5%.
For O=C1COc2ccc(C(=O)NCc3ccc4c(c3)OCO4)cc2N1 the results were SUMO Mot1 rescue inactive, Cl transport mod inactive, KCNQ1 inh 7, KCNQ1 act inactive, hERG protect inactive, AI-2 QS mod inactive, KCNQ1 inh valid 104, CHO KCNQ1 ctr inactive, KCNQ1 ephys val active, KCNQ2 inh 86% and KCNQ1-KCNE1 inh 112%.
`CS(=O)(=O)N(Cc1ccccc1Cl)c1ccc(C(=O)NCc2ccccn2)cc1` gave SUMO Mot1 rescue inactive, Cl transport mod inactive, KCNQ1 inh inactive, KCNQ1 act inactive, hERG protect inactive and AI-2 QS mod inactive.
`CC(=O)c1ccc(NC(=S)NC(C)CCc2ccccc2)cc1` (stereo not given) gave SUMO Mot1 rescue inactive, Cl transport mod inactive, KCNQ1 inh 7, KCNQ1 act inactive, hERG protect inactive, AI-2 QS mod inactive, KCNQ1 inh valid 38.5, CHO KCNQ1 ctr inactive, KCNQ2 inh inactive and KCNQ1-KCNE1 inh 41.0%.
For CCOc1cc(S(=O)(=O)NCc2ccncc2)ccc1Cl the results were SUMO Mot1 rescue inactive, Cl transport mod inactive, KCNQ1 inh 8, KCNQ1 act inactive, hERG protect inactive, AI-2 QS mod inactive, KCNQ1 inh valid 74, CHO KCNQ1 ctr inactive, KCNQ2 inh inactive and KCNQ1-KCNE1 inh 36%.
`CCC(O)C1CCN(C(=O)c2cc(COc3ccc4ncccc4c3)on2)CC1` (stereo not given) gave SUMO Mot1 rescue inactive, Cl transport mod inactive, KCNQ1 inh 8, KCNQ1 act inactive, hERG protect inactive, AI-2 QS mod inactive, KCNQ1 inh valid 58, CHO KCNQ1 ctr inactive, KCNQ2 inh 100% and KCNQ1-KCNE1 inh inactive.
Cc1cnc(N)c2c(=O)oc3ccccc3c12 was read as SUMO Mot1 rescue inactive, KCNQ1 inh inactive, KCNQ1 act inactive, hERG protect inactive and AI-2 QS mod inactive.
`S=C(NCCc1cccc(Cl)c1)NC1CCCCC1` gave SUMO Mot1 rescue inactive, KCNQ1 inh 8, KCNQ1 act inactive, hERG protect inactive, AI-2 QS mod inactive, KCNQ1 inh valid 63.5, CHO KCNQ1 ctr inactive, KCNQ2 inh 73.7% and KCNQ1-KCNE1 inh 56.0%.
O=C(Nc1cc(Br)c(O)c(Br)c1)c1cccc(NC(=O)c2ccco2)c1 was read as SUMO Mot1 rescue inactive, KCNQ1 inh inactive, KCNQ1 act inactive, hERG protect inactive and AI-2 QS mod inactive.
For COC(=O)C1CSC(C(=O)OC)N1C(=O)CN1CCN(c2ccccc2)CC1 (stereo not given) the results were SUMO Mot1 rescue inactive, Cl transport mod inactive, KCNQ1 inh inactive, KCNQ1 act inactive, hERG protect inactive and AI-2 QS mod inactive.
Screening Cc1ccn2c(NCc3ccccc3)c(-c3cccc(SC4CCCCC4)c3)nc2c1 returned SUMO Mot1 rescue inactive.
